Measurements gathered from unrelated publications.
pIC50: −log10 of the molar value.

SMILES	cell line	test	test system	conditions	measurement	result
N#Cc1ccc(NC(=S)NN)cc1	CRFK	cell growth or viability, MTS	–	–	CC50	84.6 µg/mL
CC(N)C12CC3CC(CC(C3)C1)C2 (stereo not drawn)	MDCK	cell growth or viability, MTT	–	72 h	CC50	62 µM
CC(C)(C)NC(=O)N[C@H](C(=O)N1C[C@H]2[C@@H]([C@H]1C(=O)NC(CC1CCC1)C(=O)C(N)=O)C2(C)C)C(C)(C)C (stereo partly drawn)	MDCK	cell growth or viability, neutral red	–	48 h	CC50	> 100 µM
Nc1nc(O)c2ncn(COC(CO)CO)c2n1	CRFK	cell growth or viability, MTS	–	–	CC50	> 100 µM
CC[C@@]1(O)C(=O)OCc2c1cc1n(c2=O)Cc2cc3ccccc3nc2-1	MDCK	–	Caco-2	0.5 µM, 105 min, pH 7.4	Papp A→B	27 ×10⁻⁶ cm/s
COc1ccc(C=NNC(=S)Nc2ccc(C#N)cc2)cc1	CRFK	cell growth or viability, MTS	–	–	CC50	> 100 µg/mL
O=C(CCCN1CCC(O)(c2ccc(Cl)cc2)CC1)c1ccc(Br)cc1	K562	cell growth or viability	–	–	pIC50	4.39
CCC(CC)O[C@@H]1C=C(C(=O)O)C[C@H](N)[C@H]1NC(C)=O	MDCK	cell growth or viability, MTT	–	72 h	CC50	> 200 µM
CC(C)[C@H](N)C(=O)N1CCC[C@H]1B(O)O	K562	cell growth or viability, ATP luminescence	–	60 µM, 5 days	viability	98%
